For 13 compounds, IC50 results are on record in ChEMBL document CHEMBL2040825, “Synthesis and cytotoxicity of 3,4-disubstituted-5-(3,4,5-trimethoxyphenyl)-4H-1,2,4-triazoles and novel 5,6-dihydro-[1,2,4]triazolo[3,4-b][1,3,4]thiadiazole derivatives bearing 3,4,5-trimethoxyphenyl moiety” (Bioorg Med Chem Lett, 2012).

Each structure is given as a SMILES string.

Format in all cases: functional, cell-based
One test concerns HT-29. Nature of the test: Cytotoxicity against human HT-29 cells after 48 hrs by MTT assay. The conditions noted are these: HT-29, 48 h. The method in brief:
(§1)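 Cells grown in DMEM with 10% FBS and passaged by trypsinization at 70-80% confluence. Seeding density was 8 × 10^4 cells/well for MKN45, HT-29 and MCF-7 and 5 × 10^4 cells/well for HepG2, then 24 h attachment at 37 °C. Compounds from 10 mM DMSO stock were diluted in medium and applied for 48 h at 37 °C, with 0.1% DMSO as negative control.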

Another test deals with MKN-45. Nature of the test: Cytotoxicity against human MKN45 cells after 48 hrs by MTT assay. Conditions: MKN-45, 48 h. The method in brief: as §1
For a further test, the system named is MCF7. Nature of the test: Cytotoxicity against human MCF7 cells after 48 hrs by MTT assay. Conditions: MCF7, 48 h. The gist of the method:
as §1
Background: Tetrazolium assays rely on reduction of a dye to a coloured formazan, in cell work by metabolically active cells.

For a further test, the system named is HepG2. Nature of the test: Cytotoxicity against human HepG2 cells after 48 hrs by MTT assay. The conditions noted are these: HepG2, 48 h. The gist of the method: as §1

By IC50 is commonly meant the concentration that gives 50% inhibition.

Take `COc1ccc(/C=N/n2c(SCc3ccccc3Cl)nnc2-c2cc(OC)c(OC)c(OC)c2)c(OC)c1`: the IC50 with HT-29 was over 200 µM; in the test with MKN-45, over 200 µM; in the test with MCF7, 63.7 µM; in the test with HepG2 it was over 200 µM.
Consider `COc1cc(-c2nnc(SCc3ccc(F)cc3)n2/N=C/c2ccccc2)cc(OC)c1OC`, for which the IC50 in the test on HT-29, in the test with MKN-45, with MCF7 and in the test with HepG2 was over 200 µM each time.
Consider `COc1cc(-c2nnc(SCc3ccccc3Cl)n2/N=C/c2ccccc2)cc(OC)c1OC`, for which the concentration for half-maximal inhibition (IC50) was over 200 µM with HT-29, over 200 µM with MKN-45, over 200 µM in the test with MCF7 and 31.7 µM in the test on HepG2.
Turning to `COc1ccc(/C=N/n2c(SCc3ccccc3)nnc2-c2cc(OC)c(OC)c(OC)c2)c(OC)c1`, the half-inhibitory concentration (IC50) is over 200 µM with HT-29, 49 µM in the test on MKN-45, 153 µM in the test with MCF7 and 60.9 µM in the test on HepG2.
For `CCOC(=O)CC1(c2ccccc2)Nn2c(nnc2-c2cc(OC)c(OC)c(OC)c2)S1` (stereo not given), in that order: over 200 µM, over 200 µM, over 200 µM and over 200 µM.
On to `CCOC(=O)CSc1nnc(-c2cc(OC)c(OC)c(OC)c2)n1/N=C/c1ccc(OC)cc1OC`, for which the half-maximal inhibitory concentration (IC50) in the test on HT-29, in the test on MKN-45, in the test with MCF7 and in the test with HepG2 was over 200 µM in each case.
For the compound `COc1ccc(/C=N/n2c(SCc3ccc(F)cc3)nnc2-c2cc(OC)c(OC)c(OC)c2)c(OC)c1`, the half-inhibitory concentration (IC50) was 126 µM in the test on HT-29, over 200 µM in the test with MKN-45, over 200 µM in the test with MCF7 and over 200 µM in the test on HepG2.
Consider `COc1cccc2c1C(=O)c1c(O)c3c(c(O)c1C2=O)C[C@@](O)(C(=O)CO)C[C@@H]3O[C@H]1C[C@H](N)[C@H](O)[C@H](C)O1` [DOXORUBICIN], for which the IC50 amounted to 0.168 µM in the test on MKN-45 and 5.57 µM in the test on HepG2.
Turning to `COc1ccc(C2(CC(=O)c3ccc(C)cc3)Nn3c(nnc3-c3cc(OC)c(OC)c(OC)c3)S2)c(OC)c1` (stereo not given), the IC50 in the test on HT-29 worked out at 66.8 µM; with MKN-45 it was 13.8 µM; with MCF7, 10.9 µM; in the test on HepG2 it was 3.17 µM.
For the compound `COc1ccc(/C=N/n2c(SC)nnc2-c2cc(OC)c(OC)c(OC)c2)c(OC)c1`, the 50% inhibitory concentration (IC50) is 144 µM with HT-29, over 200 µM with MKN-45, over 200 µM in the test on MCF7 and over 200 µM in the test with HepG2.
Regarding `COc1cc(-c2nnc(SCc3ccccc3)n2/N=C/c2ccccc2)cc(OC)c1OC`, the IC50 with HT-29, in the test with MKN-45, in the test on MCF7 and in the test on HepG2 was over 200 µM in each case.
For the compound `COc1cc(-c2nnc(SC)n2/N=C/c2ccccc2)cc(OC)c1OC`, the IC50 in the test with HT-29 is over 200 µM; with MKN-45, 28.5 µM; in the test on MCF7, over 200 µM; in the test with HepG2, over 200 µM.
In the case of `COc1cc(-c2nnc3n2NC(CC(=O)c2ccc(C)cc2)(c2ccccc2)S3)cc(OC)c1OC` (stereo not given), the IC50 in the test on HT-29 was 151 µM; in the test on MKN-45, 7.47 µM; in the test on MCF7, over 200 µM; in the test with HepG2 it was 0.58 µM.
